Measurements: ChEMBL document CHEMBL2429834, “Potent histone deacetylase inhibitors derived from 4-(aminomethyl)-N-hydroxybenzamide with high selectivity for the HDAC6 isoform” (J Med Chem, 2013)

Biological target: T1, Protein deacetylase HDAC6 (Homo sapiens) (UniProt Q9UBN7)
T1 sequence (whole entry): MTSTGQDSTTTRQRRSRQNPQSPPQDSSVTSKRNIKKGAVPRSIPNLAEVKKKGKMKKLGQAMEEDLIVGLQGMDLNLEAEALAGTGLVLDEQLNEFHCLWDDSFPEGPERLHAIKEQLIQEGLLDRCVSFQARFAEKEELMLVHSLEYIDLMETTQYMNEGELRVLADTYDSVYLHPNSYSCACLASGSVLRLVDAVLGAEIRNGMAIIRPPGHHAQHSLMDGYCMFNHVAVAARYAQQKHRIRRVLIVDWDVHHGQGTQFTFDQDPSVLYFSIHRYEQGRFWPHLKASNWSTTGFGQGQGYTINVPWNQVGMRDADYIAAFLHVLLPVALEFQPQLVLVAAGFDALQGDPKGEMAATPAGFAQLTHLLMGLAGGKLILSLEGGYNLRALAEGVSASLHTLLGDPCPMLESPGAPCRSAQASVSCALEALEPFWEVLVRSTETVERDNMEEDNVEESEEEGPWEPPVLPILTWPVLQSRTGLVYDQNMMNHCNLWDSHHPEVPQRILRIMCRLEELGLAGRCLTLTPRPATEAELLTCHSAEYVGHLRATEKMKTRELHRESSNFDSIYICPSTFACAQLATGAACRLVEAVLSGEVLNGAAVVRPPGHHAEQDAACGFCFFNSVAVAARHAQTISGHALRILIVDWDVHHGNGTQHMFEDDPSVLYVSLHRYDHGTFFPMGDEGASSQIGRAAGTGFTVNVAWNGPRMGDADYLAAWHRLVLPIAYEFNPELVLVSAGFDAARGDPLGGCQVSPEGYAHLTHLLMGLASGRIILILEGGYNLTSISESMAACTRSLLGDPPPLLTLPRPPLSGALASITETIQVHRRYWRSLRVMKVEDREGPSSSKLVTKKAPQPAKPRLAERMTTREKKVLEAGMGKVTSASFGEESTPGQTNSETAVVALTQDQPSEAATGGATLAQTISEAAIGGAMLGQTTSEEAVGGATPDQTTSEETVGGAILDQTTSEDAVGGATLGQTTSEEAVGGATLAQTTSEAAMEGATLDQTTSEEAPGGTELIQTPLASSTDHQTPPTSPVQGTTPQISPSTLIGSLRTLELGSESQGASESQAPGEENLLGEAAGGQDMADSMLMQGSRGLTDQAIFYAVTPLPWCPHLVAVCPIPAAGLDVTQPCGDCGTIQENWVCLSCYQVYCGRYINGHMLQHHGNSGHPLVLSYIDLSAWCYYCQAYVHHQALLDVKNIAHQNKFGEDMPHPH
Assay: Inhibition of HDAC6 in human HeLa cells assessed as inhibition of acetyl histone hydrolysis at 10 uM after 24 hrs by immunofluorescence assay relative to control
Type: cell-based
Procedure, shortened: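 HeLa cells (8000/well, MEM with 10% FBS) given compound 24 h (histone) or 6 h (tubulin). Fixed in 4% paraformaldehyde, permeabilized with 0.5% Triton X-100, stained with anti-acetyl-lysine or anti-acetyl-tubulin and Alexa 488 secondary plus Hoechst. Imaged at nine sites per well, 20×; percent inhibition relative to 0.2% DMSO controls.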

inhibition: 26%
Compound: Cn1cccc1C(=O)NCc1ccc(C(=O)NO)cc1
